Laboratory results: ChEMBL document CHEMBL5038677, “Identification and In Silico Binding Study of a Highly Potent DENV NS2B-NS3 Covalent Inhibitor” (ACS Med Chem Lett, 2022)
Calls of active or inactive are those of the source. No cut-off for these calls is given here.

Tests used:
[1] = biological target: Genome polyprotein (dengue virus type 2) (UniProt P29990); assay: Inhibition of DENV NS2B-NS3 protease assessed as fluorescence emission using benzoyl-Nle-Lys-Arg-Arg-AMC as substrate at 150 nM preincubated with enzyme for 60 min followed by substrate addition and measured for 15 min by fluorimetric assay
Method in brief: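 The substrate is cleaved to release fluorescent AMC, and fluorescence intensity is the read-out. Percent inhibition is taken from triplicate measurements at 150 nM compound.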

Genome polyprotein [2] = biological target: T1, Genome polyprotein (dengue virus type 2, UniProt P29990); assay: Inhibition of DENV NS2B-NS3 protease assessed as fluorescence emission using benzoyl-Nle-Lys-Arg-Arg-AMC as substrate preincubated with enzyme for 60 min followed by substrate addition and measured for 15 min by fluorimetric assay
Method in brief: (§1)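 Fluorometric protease assay reading the fluorescence of product released from benzoyl-Nle-Lys-Arg-Arg-AMC cleavage, with aprotinin as a positive control. Percent inhibition was taken from triplicate measurements at 150 nM inhibitor. IC50 values were determined by a similar method for selected compounds.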

BHK-21 [3] = assay: Cytotoxicity against DENV infected hamster BHK-21 cells assessed as cell survival rate at 5 uM incubated for 5 days measured by CCK-8 assay; type: toxicity, cell-based, Mesocricetus auratus; conditions: bhk-21, 120 h, time 5 day
[4] = biological target: Genome polyprotein (dengue virus type 2) (UniProt P29990); assay: Inhibition of DENV NS2B-NS3 protease assessed as inactivation constant using benzoyl-Nle-Lys-Arg-Arg-AMC as substrate incubated for 60 min by measuring fluorescence intensity
Method in brief: (§2)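 Time-dependent inactivation of DENV NS2B-NS3 protease was followed by fluorescence from cleavage of benzoyl-Nle-Lys-Arg-Arg-AMC at several inhibitor concentrations. kobs values were obtained at each concentration and plotted against inhibitor concentration to derive kinact, Ki and the second-order rate constant kinact/Ki.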

[5] = biological target: Genome polyprotein (dengue virus type 2) (UniProt P29990); assay: Inhibition of DENV NS2B-NS3 protease assessed as fluorescence emission using benzoyl-Nle-Lys-Arg-Arg-AMC as substrate at 1.4 to 16.7 uM by fluorimetric assay; conditions: dose 1.4-16.7 µM, time min <=60, TDE = time-dependent effect
Genome polyprotein [6] = biological target: T1, Genome polyprotein; assay: Binding affinity to DENV NS2B-NS3 protease assessed as inhibition constant using benzoyl-Nle-Lys-Arg-Arg-AMC as substrate incubated for 60 min by measuring fluorescence intensity; method in brief: as §2
BHK-21 [7] = assay: Cytoprotective activity against DENV infected hamster BHK-21 cells assessed as cell survival rate at 5 uM incubated for 5 days measured by CCK-8 assay; type: functional, cell-based; conditions: Mesocricetus auratus, time 5.0 day
Method in brief: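 BHK-21 cells are infected with DENV and treated with compound at 5 μM. Cell viability is read by CCK-8. Survival rate is compared against the virus-infection control.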

[8] = biological target: Genome polyprotein (dengue virus type 2) (UniProt P29990); assay: Inhibition of DENV NS2B-NS3 protease assessed as ratio of Kinact/Ki using benzoyl-Nle-Lys-Arg-Arg-AMC as substrate incubated for 60 min by measuring fluorescence intensity; method in brief: as §2
Genome polyprotein [9] = biological target: T1, Genome polyprotein; assay: Inhibition of DENV2 NS2B-NS3 protease expressed in Escherichia coli assessed as fluorescence emission using Bz-nKRR-AMC as substrate by microplate reader assay; method in brief: as §1

SMILES	inhibition [1] [%]	other results
COc1ccc(C(=O)Oc2cc(N)n(S(=O)(=O)c3ccc(Oc4ccccc4)cc3)n2)cc1	76.7	–
Nc1ccc(C(=O)Oc2cc(N)n(S(=O)(=O)c3ccc(Br)cc3)n2)cc1	100	IC50 (Genome polyprotein [2]): 74 nM
CCOc1ccc(S(=O)(=O)n2nc(OC(=O)c3ccc(OC)cc3)cc2N)cc1	43.6	–
Nc1cc(OC(=O)c2ccc(-c3ccccc3)cc2)nn1S(=O)(=O)c1ccc(Oc2ccccc2)cc1	95	–
Nc1ccc(C(=O)Oc2cc(N)n(S(=O)(=O)c3ccccc3)n2)cc1	76.4	–
Nc1ccc(C(=O)Oc2cc(N)n(S(=O)(=O)c3ccc(C(F)(F)F)cc3)n2)cc1	52.6	–
CCOc1ccc(S(=O)(=O)n2nc(OC(=O)c3ccc(C)cc3)cc2N)cc1	42.1	–
Cc1ccc(C(=O)Oc2cc(N)n(S(=O)(=O)c3ccc(Oc4ccccc4)cc3)n2)cc1	81	–
CC(C)(C)c1ccc(S(=O)(=O)n2nc(OC(=O)c3ccc([N+](=O)[O-])cc3)cc2N)cc1	20.4	–
Nc1ccc(C(=O)Oc2cc(N)n(S(=O)(=O)c3ccc(Oc4ccccc4)cc3)n2)cc1	100	IC50 (Genome polyprotein [2]): 9 nM
Nc1ccc(C(=O)Oc2cc(N)n(S(=O)(=O)c3ccc(F)cc3)n2)cc1	87.8	–
Nc1cc(OC(=O)c2ccc(-c3ccccc3)cc2)nn1S(=O)(=O)c1ccccc1	100	IC50 (Genome polyprotein [2]): 12 nM
CCOc1ccc(S(=O)(=O)n2nc(OC(=O)c3ccc(-c4ccccc4)cc3)cc2N)cc1	100	Activity (BHK-21 [3]): Non-Toxic; Kinact [4]: 1.05 10^-3/s; inhibition [5]: Tde; Ki (Genome polyprotein [6]): 665 nM; Activity (BHK-21 [7]): Active; Ratio [8]: 1580; IC50 (Genome polyprotein [2]): 6 nM
COc1ccc(S(=O)(=O)n2nc(OC(=O)c3ccc(-c4ccccc4)cc3)cc2N)cc1	59.7	Kinact [4]: 1.13 10^-3/s; inhibition [5]: Tde; Ki (Genome polyprotein [6]): 7250 nM; IC50 (Genome polyprotein [9]): 500 nM; Ratio [8]: 156; IC50 (Genome polyprotein [2]): 500 nM
COc1ccc(C(=O)Oc2cc(N)n(S(=O)(=O)c3ccc(C(F)(F)F)cc3)n2)cc1	16.1	–
Nc1cc(OC(=O)c2ccc(-c3ccccc3)cc2)nn1S(=O)(=O)c1ccc(C(F)(F)F)cc1	41.2	–
Nc1cc(OC(=O)c2ccc([N+](=O)[O-])cc2)nn1S(=O)(=O)c1ccc(C(F)(F)F)cc1	22	–
CC(C)(C)c1ccc(S(=O)(=O)n2nc(OC(=O)c3ccc(N)cc3)cc2N)cc1	88.1	–
Nc1cc(OC(=O)c2ccc([N+](=O)[O-])cc2)nn1S(=O)(=O)c1ccc(Cl)cc1	13.2	–
CC(C)(C)c1ccc(S(=O)(=O)n2nc(OC(=O)c3ccc(-c4ccccc4)cc3)cc2N)cc1	59.8	–
Cc1ccc(C(=O)Oc2cc(N)n(S(=O)(=O)c3ccc(C(F)(F)F)cc3)n2)cc1	19.3	–
CCOc1ccc(S(=O)(=O)n2nc(OC(=O)c3ccc([N+](=O)[O-])cc3)cc2N)cc1	32.6	–
Nc1cc(OC(=O)c2ccc([N+](=O)[O-])cc2)nn1S(=O)(=O)c1ccc(Oc2ccccc2)cc1	64.3	–
Nc1cc(OC(=O)c2ccc([N+](=O)[O-])cc2)nn1S(=O)(=O)c1ccc(Br)cc1	17.3	–
Nc1ccc(C(=O)Oc2cc(N)n(S(=O)(=O)c3ccc(Cl)cc3)n2)cc1	85.6	–
Nc1cc(OC(=O)c2ccc([N+](=O)[O-])cc2)nn1S(=O)(=O)c1ccccc1	27.3	–
COc1ccc(S(=O)(=O)n2nc(OC(=O)c3ccc(N)cc3)cc2N)cc1	68.5	–
CCOc1ccc(S(=O)(=O)n2nc(OC(=O)c3ccc(N)cc3)cc2N)cc1	71.9	–
